According to ChEMBL document CHEMBL4257473, “Design, synthesis and antibacterial evaluation of a polycationic calix[4]arene derivative alone and in combination with antibiotics” (Medchemcomm, 2018):
≈ marks a conversion by molar mass, not a printed value.

Tests used:
Format in all cases: functional
[1] = test system: Staphylococcus epidermidis; assay: Bactericidal activity against methicillin-resistant Staphylococcus epidermidis 57 incubated for 24 hrs followed by replating on Mueller hinton agar plates and measured after 24 hrs; settings: Staphylococcus epidermidis, 57, 24 h
How it was run: (§1)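 MBC follows the broth microdilution MIC step (MHB, 5×10^5 CFU mL⁻¹, 37 °C, 24 h). 15 µL from every clear MIC well is seeded onto Mueller Hinton agar and incubated 37 °C for 24 h. MBC is the lowest concentration giving no growth. At least three replicates, and modal value reported.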

[2] = test system: Staphylococcus aureus; assay: Bactericidal activity against Staphylococcus aureus ATCC 6538 incubated for 24 hrs followed by replating on Mueller hinton agar plates and measured after 24 hrs; settings: ATCC 6538, 24 h; how it was run: as §1
[3] = test system: Staphylococcus aureus; assay: Bactericidal activity against methicillin-resistant Staphylococcus aureus 15 incubated for 24 hrs followed by replating on Mueller hinton agar plates and measured after 24 hrs; settings: Staphylococcus aureus, 15, 24 h; how it was run: as §1
[4] = test system: Pseudomonas aeruginosa; assay: Bactericidal activity against Pseudomonas aeruginosa ATCC 9027 incubated for 24 hrs followed by replating on Mueller hinton agar plates and measured after 24 hrs; settings: ATCC 9027, 24 h
How it was run: (§2)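 MBC follows a broth microdilution MIC run (Mueller Hinton broth, 5×10^5 CFU mL⁻¹, 37 °C, 24 h). 15 µL from every clear well is seeded onto Mueller Hinton agar and incubated at 37 °C for 24 h. MBC is the lowest concentration giving no growth. At least three replicates, modal result used.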

[5] = test system: Staphylococcus aureus; assay: Antibacterial activity against Staphylococcus aureus ATCC 6538 after 24 hrs by microbroth dilution method; settings: ATCC 6538, 24 h
How it was run: (§3)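 Broth microdilution per NCCLS guidelines in Mueller Hinton broth, from overnight cultures. Final inoculum 5×10^5 CFU mL⁻¹. Calixarene tested at 1–1024 μg mL⁻¹, ofloxacin 0.06–2048, chloramphenicol 1–2048, tetracycline 0.03–128 μg mL⁻¹. Plates incubated 37 °C for 24 h. MIC is the lowest concentration with no visible growth. Triplicate, with growth control, and modal value reported.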

[6] = test system: Staphylococcus epidermidis; assay: Antibacterial activity against methicillin-resistant Staphylococcus epidermidis 57 after 24 hrs by microbroth dilution method; settings: Staphylococcus epidermidis, 57, 24 h; how it was run: as §3
[7] = test system: Pseudomonas aeruginosa; assay: Bactericidal activity against Pseudomonas aeruginosa isolate 1 incubated for 24 hrs followed by replating on Mueller hinton agar plates and measured after 24 hrs; settings: isolate 1, 24 h; how it was run: as §2
[8] = test system: Staphylococcus epidermidis; assay: Bactericidal activity against Staphylococcus epidermidis ATCC 35984 incubated for 24 hrs followed by replating on Mueller hinton agar plates and measured after 24 hrs; settings: ATCC 35984, 24 h; how it was run: as §1
[9] = test system: Staphylococcus aureus; assay: Antibacterial activity against methicillin-resistant Staphylococcus aureus 15 after 24 hrs by microbroth dilution method; settings: Staphylococcus aureus, 15, 24 h; how it was run: as §3
[10] = test system: Pseudomonas aeruginosa; assay: Antibacterial activity against Pseudomonas aeruginosa isolate 1 after 24 hrs by microbroth dilution method; settings: isolate 1, 24 h; how it was run: as §3
[11] = test system: Staphylococcus epidermidis; assay: Antibacterial activity against Staphylococcus epidermidis ATCC 35984 after 24 hrs by microbroth dilution method; settings: ATCC 35984, 24 h
How it was run: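 Broth microdilution per NCCLS guidelines in Mueller Hinton broth, overnight culture inoculated at final 5×10^5 CFU mL⁻¹. Calixarene tested at 1-1024 µg mL⁻¹. Incubation 37 °C for 24 h. MIC taken as the lowest concentration with no visible growth. Growth control included, triplicate runs, modal value reported.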

[12] = test system: Pseudomonas aeruginosa; assay: Antibacterial activity against Pseudomonas aeruginosa ATCC 9027 after 24 hrs by microbroth dilution method; settings: ATCC 9027, 24 h; how it was run: as §3

## CC1COc2c(N3CCN(C)CC3)c(F)cc3c(=O)c(C(=O)O)cn1c23 (stereo not drawn) [OFLOXACIN]
[1]
  MBC: > 2050 µg/mL
[2]
  MBC: 0.5 µg/mL (≈ 1.38 µM)
[3]
  MBC: > 2050 µg/mL
[4]
  MBC: 2 µg/mL (≈ 5.53 µM)
[5]
  MIC: 0.25 µg/mL (≈ 0.692 µM)
[6]
  MIC: 512 µg/mL (≈ 1420 µM)
[7]
  MBC: 512 µg/mL (≈ 1420 µM)
[8]
  MBC: 0.5 µg/mL (≈ 1.38 µM)
[9]
  MIC: 512 µg/mL (≈ 1420 µM)
[10]
  MIC: 256 µg/mL (≈ 708 µM)
[11]
  MIC: 0.25 µg/mL (≈ 0.692 µM)

## CN(C)[C@@H]1C(O)=C(C(N)=O)C(=O)[C@@]2(O)C(O)=C3C(=O)c4c(O)cccc4[C@@](C)(O)[C@H]3C[C@@H]12 [TETRACYCLINE]
[1]
  MBC: 16 µg/mL (≈ 36 µM)
[2]
  MBC: 4 µg/mL (≈ 9 µM)
[3]
  MBC: 16 µg/mL (≈ 36 µM)
[12]
  MIC: 16 µg/mL (≈ 36 µM)
[4]
  MBC: 32 µg/mL (≈ 72 µM)
[5]
  MIC: 0.125 µg/mL (≈ 0.281 µM)
[6]
  MIC: 1 µg/mL (≈ 2.25 µM)
[7]
  MBC: 32 µg/mL (≈ 72 µM)
[8]
  MBC: 8 µg/mL (≈ 18 µM)
[9]
  MIC: 1 µg/mL (≈ 2.25 µM)
[10]
  MIC: 16 µg/mL (≈ 36 µM)
[11]
  MIC: 0.5 µg/mL (≈ 1.13 µM)
